Source: ChEMBL document CHEMBL1138952 (Bioorg Med Chem Lett, 2006)
One block for each molecule: values may come before it.

Columns and labels:
Coagulation factor X [1] = target: Coagulation factor X (Homo sapiens, UniProt P00742); assay: Binding affinity to human f10a
[2] = Activity in human plasma by aPTT assay; format: functional
[3] = target: T1, Coagulation factor VII/tissue factor (Homo sapiens) (UniProt P08709+P13726); assay: Activity in human plasma by PT assay; format: functional, cell-free
How it was run: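 In vitro clotting assays (PT, aPTT) were run in human plasma.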

[4] = target: T1, Coagulation factor VII/tissue factor (Homo sapiens); assay: Activity in rabbit plasma by PT assay; format: functional, cell-free; details: Oryctolagus cuniculus, target entry is the homologue from another species
[5] = Clearance in dog at 0.5 mg/kg, iv and 0.2 mg/kg, po; format: ADME, organism-based, Canis lupus familiaris; details: in vivo
[6] = (§1) Volume of distribution in dog at 0.5 mg/kg, iv and 0.2 mg/kg, po; format: ADME, organism-based, Canis lupus familiaris; details: in vivo, read-out: Vdss
How it was run: (§2)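 Dogs received the compounds as TFA salts in a cassette (N-in-1) format, 0.5 mg/kg intravenously and 0.2 mg/kg orally (n = 2), and pharmacokinetic profiles were determined.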

[7] = (§3) Half life in dog at 0.5 mg/kg, iv and 0.2 mg/kg, po; format: ADME, organism-based, Canis lupus familiaris; details: in vivo; how it was run: as §2
[8] = Oral bioavailability in dog at 0.5 mg/kg, iv and 0.2 mg/kg, po; format: ADME, organism-based, Canis lupus familiaris; details: in vivo; how it was run: as §2
[9] = Apparent permeability in Caco-2 cells; format: ADME, cell-based; details: human
Prothrombin = Prothrombin (Homo sapiens, UniProt P00734); assay: Binding affinity to thrombin
Trypsin = Trypsin (Homo sapiens, UniProt P07477+P07478+P35030); assay: Binding affinity to trypsin; format: protein assay
[10] = target: Vitamin K-dependent protein C (Homo sapiens, UniProt P04070); assay: Binding affinity to aPC
Chain of Vitamin K-dependent protein C (P04070 43-197 limits assumed): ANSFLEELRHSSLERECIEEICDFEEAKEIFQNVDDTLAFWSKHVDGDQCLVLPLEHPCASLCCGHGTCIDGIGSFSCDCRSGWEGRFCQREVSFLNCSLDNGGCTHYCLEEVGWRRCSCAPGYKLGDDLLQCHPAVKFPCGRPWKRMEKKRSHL
Chain of Vitamin K-dependent protein C (P04070 212-461 limits assumed): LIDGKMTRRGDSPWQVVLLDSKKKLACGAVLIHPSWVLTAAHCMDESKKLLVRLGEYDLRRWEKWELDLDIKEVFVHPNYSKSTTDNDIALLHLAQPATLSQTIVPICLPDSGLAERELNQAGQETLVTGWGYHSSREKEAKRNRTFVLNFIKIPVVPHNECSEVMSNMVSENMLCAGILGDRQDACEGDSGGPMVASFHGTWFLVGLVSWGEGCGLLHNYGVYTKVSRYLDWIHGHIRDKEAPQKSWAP

Coagulation factor IX = Coagulation factor IX (Homo sapiens, UniProt P00740); assay: Binding affinity to f9a
Chain of Coagulation factor IX (P00740 47-191 limits assumed): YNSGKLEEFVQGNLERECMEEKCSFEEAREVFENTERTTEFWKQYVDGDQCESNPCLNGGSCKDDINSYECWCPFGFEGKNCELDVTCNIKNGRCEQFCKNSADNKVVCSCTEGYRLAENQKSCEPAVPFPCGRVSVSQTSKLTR
Chain of Coagulation factor IX (P00740 227-461 limits assumed): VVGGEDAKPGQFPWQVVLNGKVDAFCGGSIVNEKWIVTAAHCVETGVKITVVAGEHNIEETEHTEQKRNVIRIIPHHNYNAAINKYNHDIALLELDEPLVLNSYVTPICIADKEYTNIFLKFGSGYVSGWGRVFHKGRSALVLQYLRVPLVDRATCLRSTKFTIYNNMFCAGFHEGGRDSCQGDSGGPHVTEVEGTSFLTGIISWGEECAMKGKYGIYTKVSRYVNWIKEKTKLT

Coagulation factor VII = target: T2, Coagulation factor VII (Homo sapiens, UniProt P08709); assay: Binding affinity to f7a
T2 sequence (P08709 whole entry): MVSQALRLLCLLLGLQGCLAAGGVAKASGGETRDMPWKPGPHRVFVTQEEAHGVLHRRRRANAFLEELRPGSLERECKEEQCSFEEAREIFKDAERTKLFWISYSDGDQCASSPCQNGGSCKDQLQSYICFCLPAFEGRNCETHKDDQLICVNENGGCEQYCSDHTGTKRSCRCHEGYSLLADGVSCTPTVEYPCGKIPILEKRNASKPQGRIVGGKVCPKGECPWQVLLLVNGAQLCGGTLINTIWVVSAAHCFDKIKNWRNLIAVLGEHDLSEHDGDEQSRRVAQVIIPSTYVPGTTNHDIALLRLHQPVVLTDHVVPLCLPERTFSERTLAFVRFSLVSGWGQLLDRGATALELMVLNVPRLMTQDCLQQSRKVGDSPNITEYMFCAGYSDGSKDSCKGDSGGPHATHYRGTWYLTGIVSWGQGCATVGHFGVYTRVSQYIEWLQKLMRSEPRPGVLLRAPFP

Plasminogen = Plasminogen (Homo sapiens, UniProt P00747); assay: Binding affinity to plasmin
Chain of Plasminogen (P00747 97-580 limits assumed): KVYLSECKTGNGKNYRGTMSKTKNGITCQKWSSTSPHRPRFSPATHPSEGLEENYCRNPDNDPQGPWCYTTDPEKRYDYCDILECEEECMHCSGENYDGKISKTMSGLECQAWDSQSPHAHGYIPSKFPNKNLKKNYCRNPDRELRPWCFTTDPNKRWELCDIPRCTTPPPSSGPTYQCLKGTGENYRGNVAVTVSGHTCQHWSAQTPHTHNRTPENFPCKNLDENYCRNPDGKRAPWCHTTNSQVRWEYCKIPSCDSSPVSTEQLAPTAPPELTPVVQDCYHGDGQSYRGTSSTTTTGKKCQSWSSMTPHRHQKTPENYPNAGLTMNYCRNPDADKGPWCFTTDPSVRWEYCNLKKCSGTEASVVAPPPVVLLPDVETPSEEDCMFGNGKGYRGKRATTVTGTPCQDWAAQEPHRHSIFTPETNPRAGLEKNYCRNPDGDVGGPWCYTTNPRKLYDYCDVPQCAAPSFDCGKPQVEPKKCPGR
Chain of Plasminogen (P00747 581-810 limits assumed): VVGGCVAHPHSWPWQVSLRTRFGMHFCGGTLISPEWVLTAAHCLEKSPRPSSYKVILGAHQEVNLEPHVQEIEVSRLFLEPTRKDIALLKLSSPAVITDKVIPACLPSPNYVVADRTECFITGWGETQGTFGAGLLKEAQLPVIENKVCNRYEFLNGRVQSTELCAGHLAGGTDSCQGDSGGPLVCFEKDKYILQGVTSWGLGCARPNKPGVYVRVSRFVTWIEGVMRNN

[11] = target: Tissue-type plasminogen activator (Homo sapiens, UniProt P00750); assay: Binding affinity to tPA
Chain of Tissue-type plasminogen activator (P00750 whole entry): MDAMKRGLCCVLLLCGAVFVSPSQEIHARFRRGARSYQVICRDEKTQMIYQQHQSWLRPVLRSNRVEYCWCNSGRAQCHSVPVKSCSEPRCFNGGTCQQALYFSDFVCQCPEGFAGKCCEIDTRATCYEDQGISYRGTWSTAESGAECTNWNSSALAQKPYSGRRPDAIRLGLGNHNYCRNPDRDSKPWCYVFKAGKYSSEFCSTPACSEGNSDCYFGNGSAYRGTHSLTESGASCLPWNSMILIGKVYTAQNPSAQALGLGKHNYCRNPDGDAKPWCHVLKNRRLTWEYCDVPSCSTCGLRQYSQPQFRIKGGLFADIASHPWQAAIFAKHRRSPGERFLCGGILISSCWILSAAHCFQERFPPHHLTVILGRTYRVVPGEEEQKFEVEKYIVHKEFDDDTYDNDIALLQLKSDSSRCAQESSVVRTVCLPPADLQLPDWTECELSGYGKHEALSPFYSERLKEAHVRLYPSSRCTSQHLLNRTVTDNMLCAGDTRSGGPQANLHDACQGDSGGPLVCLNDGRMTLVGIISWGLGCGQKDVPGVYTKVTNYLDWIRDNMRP

[12] = target: Urokinase-type plasminogen activator (Homo sapiens, UniProt P00749); assay: Binding affinity to urokinase
Chymotrypsinogen B = Chymotrypsinogen B (Homo sapiens, UniProt P17538); assay: Binding affinity to chymotrypsin
Chain of Chymotrypsinogen B (P17538 34-164 limits assumed, other chains not shown): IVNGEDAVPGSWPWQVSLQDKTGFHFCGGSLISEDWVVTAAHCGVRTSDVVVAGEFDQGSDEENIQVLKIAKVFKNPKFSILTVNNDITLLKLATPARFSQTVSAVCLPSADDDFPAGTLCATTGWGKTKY
Chain of Chymotrypsinogen B (P17538 167-263 limits assumed, other chains not shown): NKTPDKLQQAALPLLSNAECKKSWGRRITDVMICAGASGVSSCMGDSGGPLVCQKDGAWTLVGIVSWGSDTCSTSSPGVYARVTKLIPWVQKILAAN

Coagulation factor X [13] = target: T3, Coagulation factor X (Oryctolagus cuniculus, UniProt O19045); assay: Binding affinity to rabbit f10a
T3 sequence (O19045 whole entry): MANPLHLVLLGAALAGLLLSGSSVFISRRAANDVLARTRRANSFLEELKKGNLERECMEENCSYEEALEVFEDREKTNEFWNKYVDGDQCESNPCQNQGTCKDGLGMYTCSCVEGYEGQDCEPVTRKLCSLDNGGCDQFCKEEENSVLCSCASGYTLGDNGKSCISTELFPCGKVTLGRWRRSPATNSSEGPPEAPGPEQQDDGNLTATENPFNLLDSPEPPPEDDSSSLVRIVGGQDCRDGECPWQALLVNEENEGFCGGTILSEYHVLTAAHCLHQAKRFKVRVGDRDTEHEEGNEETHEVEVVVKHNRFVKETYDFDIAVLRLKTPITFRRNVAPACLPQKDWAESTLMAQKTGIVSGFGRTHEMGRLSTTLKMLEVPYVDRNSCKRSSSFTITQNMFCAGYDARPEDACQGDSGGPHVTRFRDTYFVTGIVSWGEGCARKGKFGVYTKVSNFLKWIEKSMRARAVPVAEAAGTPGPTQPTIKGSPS

Oryctolagus cuniculus [14] = assay: Inhibition of thrombus formation in iv dosed rabbit arterio-venous shunt model; format: functional, organism-based
[15] = Protein binding in rabbit; format: ADME, Oryctolagus cuniculus; details: plasma, read-out: PPB (converted)
Canis familiaris [16] = assay: as §1; format: ADME, organism-based, Canis lupus familiaris; details: in vivo; how it was run: as §2
Canis familiaris [17] = assay: as §3; format: ADME, organism-based, Canis lupus familiaris; details: in vivo; how it was run: as §2
Oryctolagus cuniculus [18] = assay: Inhibition of thrombus formation in rabbit arterio-venous shunt model at 4.6 umol/kg/h, iv; format: functional, organism-based

Chain of Coagulation factor X (Homo sapiens, UniProt P00742) (P00742 41-179 limits assumed): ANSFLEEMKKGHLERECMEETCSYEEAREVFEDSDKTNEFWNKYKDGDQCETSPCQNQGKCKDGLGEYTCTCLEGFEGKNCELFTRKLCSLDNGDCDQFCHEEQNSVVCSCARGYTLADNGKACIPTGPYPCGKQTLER
Chain of Coagulation factor X (Homo sapiens, UniProt P00742) (P00742 235-488 limits assumed): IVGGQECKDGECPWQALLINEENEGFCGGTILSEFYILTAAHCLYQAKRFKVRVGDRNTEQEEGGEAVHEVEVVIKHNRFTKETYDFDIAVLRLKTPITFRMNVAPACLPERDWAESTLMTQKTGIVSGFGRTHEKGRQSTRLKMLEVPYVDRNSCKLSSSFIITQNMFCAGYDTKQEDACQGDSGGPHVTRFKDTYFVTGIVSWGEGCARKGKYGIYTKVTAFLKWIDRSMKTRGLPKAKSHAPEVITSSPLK

Compound: COc1ccc(-n2nc(C(F)(F)F)c3c(C)nn(-c4ccc(-c5ccccc5CN5CCCC5)cc4)c(=O)c32)cc1
- Ki (Coagulation factor X [1]): 2.8 nM
- 2aPTT [2]: 53 µM
- 2PT [3]: 62 µM

Compound: COc1ccc(-n2nc(Cn3ncnn3)c3nc(C)n(-c4ccc(-c5ccccc5CN5CCCC5)cc4)c(=O)c32)cc1
- Ki (Coagulation factor X [1]): 1.9 nM
- 2aPTT [2]: 20.1 µM
- 2PT [3]: 6.5 µM

Compound: COc1ccc(-n2nc(C#N)c3[nH]c(=O)n(-c4ccc(-c5ccccc5S(C)(=O)=O)cc4F)c(=O)c32)cc1
- Ki (Coagulation factor X [1]): 3 nM
- 2aPTT [2]: 197 µM

Compound: COc1ccc(-n2nc(C(F)(F)F)cc2C(=O)Nc2ccc(-c3ccccc3S(C)(=O)=O)cc2F)cc1
- 2aPTT [2]: 104 µM

Compound: CCOC(=O)c1nn(-c2ccc(OC)cc2)c2c(=O)n(-c3ccc(-c4ccccc4CN4CCCC4)cc3)cnc12
- Ki (Coagulation factor X [1]): 3.8 nM
- 2aPTT [2]: 1.8 µM

Compound: COc1ccc(-n2nc(C(N)=O)c3ncn(-c4ccc(-c5ccccc5CN5CCCC5)cc4)c(=O)c32)cc1.O=C(O)C(F)(F)F
- clearance [5]: 9.17 mL/min/kg
- Vd [6]: 3.9 L/kg
- half-life [7]: 5.4 h
- bioavailability [8]: 94%
- Papp [9]: 12 ×10⁻⁶ cm/s

Compound: COc1ccc(-n2nc(C(N)=O)c3ncn(-c4ccc(-c5ccccc5CN5CCCC5)cc4F)c(=O)c32)cc1.O=C(O)C(F)(F)F
- clearance [5]: 12.7 mL/min/kg
- Vd [6]: 4.9 L/kg
- half-life [7]: 5.1 h
- bioavailability [8]: 96%
- Papp [9]: 15 ×10⁻⁶ cm/s

Compound: CCOC(=O)c1nn(-c2ccc(OC)cc2)c2c(=O)n(-c3ccc(-c4ccccc4CN4CCCC4)cc3F)cnc12
- Ki (Coagulation factor X [1]): 3.6 nM

Compound: COc1ccc(-n2nc(Cn3cnnn3)c3nc(C)n(-c4ccc(-c5ccccc5CN5CCCC5)cc4)c(=O)c32)cc1
- Ki (Coagulation factor X [1]): 1.4 nM

Compound: CN(C)Cc1nccn1-c1ccc(NC(=O)c2cc(C(F)(F)F)nn2-c2ccc3onc(N)c3c2)c(F)c1.Cl [RAZAXABAN HYDROCHLORIDE]
- 2PT [3]: 2.1 µM
- Vdss (Canis familiaris [16]): 5.3 L/kg
- T1/2 (Canis familiaris [17]): 3.4 h
- fraction unbound [15]: 0.07

Compound: COc1ccc(-n2nc(C(N)=O)c3ncn(-c4ccc(-c5ccccc5CN5CC[C@@H](O)C5)cc4)c(=O)c32)cc1
- Ki (Coagulation factor X [1]): 1.5 nM
- 2aPTT [2]: 5 µM
- 2PT [3]: 3.6 µM

Compound: COc1ccc(-n2nc(C(N)=O)c3ncn(-c4ccc(-c5ccccc5CN5CCCC5)cc4F)c(=O)c32)cc1 [listing 1 of 2 here]
- Ki (Coagulation factor X [1]): 0.74 nM
- 2aPTT [2]: 3.9 µM
- Ki (Prothrombin): 1800 nM
- Ki (Trypsin): > 2500 nM
- Ki [10]: > 76000 nM
- Ki (Coagulation factor IX): > 15000 nM
- Ki (Coagulation factor VII): > 15000 nM
- Ki (Plasminogen): > 15000 nM
- Ki [11]: > 33000 nM
- Ki [12]: > 13000 nM
- Ki (Chymotrypsinogen B): 530 nM
- Ki (Coagulation factor X [13]): 1.2 nM
- IC50 (Oryctolagus cuniculus [18]): > 1000 nM
- inhibition in vivo at 4.6 µmol/kg/h (Oryctolagus cuniculus [18]; iv): 33%
- fraction unbound [15]: 0.15

Compound: COc1ccc(-n2nc(C#N)c(N)c2C(=O)Nc2ccc(-c3ccccc3S(C)(=O)=O)cc2F)cc1
- Ki (Coagulation factor X [1]): 8.4 nM

Compound: COc1ccc(-n2nc(C(N)=O)c3ncn(-c4ccc(-c5ccccc5CN5CCCC5)cc4F)c(=O)c32)cc1 [listing 2 of 2 here]
- 2PT [3]: 3.4 µM
- 2PT [4]: 1.6 µM

Compound: COc1ccc(-n2nc(Cn3ccnc3)c3nc(C)n(-c4ccc(-c5ccccc5CN5CCCC5)cc4)c(=O)c32)cc1
- Ki (Coagulation factor X [1]): 2.1 nM

Now from value to molecule, other results behind:

- Ki (Coagulation factor X [1]): 45 nM
Compound: CCOC(=O)c1nn(-c2ccc(OC)cc2)c2c(=O)n(-c3ccc(-c4ccccc4CO)cc3)cnc12

- 2PT [3]: 2.2 µM
- 2PT [4]: 1.8 µM
Compound: COc1ccc(-n2nc(C(N)=O)c3ncn(-c4ccc(-c5ccccc5CN5CCCC5)cc4)c(=O)c32)cc1 [listing 1 of 2 here]

- Ki (Coagulation factor X [1]): 2.1 nM
Compound: COc1ccc(-n2nc(C#N)c3ncn(-c4ccc(-c5ccccc5CN(C)C)cc4)c(=O)c32)cc1

- Ki (Prothrombin): 1600 nM
- Ki (Trypsin): > 4200 nM
- Ki [10]: > 76000 nM
- Ki (Coagulation factor IX): > 41000 nM
- Ki (Coagulation factor VII): > 15000 nM
- Ki (Plasminogen): > 15000 nM
- Ki [11]: > 33000 nM
- Ki [12]: > 13000 nM
- Ki (Chymotrypsinogen B): 7930 nM
- Ki (Coagulation factor X [13]): 1 nM
- IC50 (Oryctolagus cuniculus [14]; Oryctolagus cuniculus): 1200 nM
- fraction unbound [15]: 0.23
Compound: COc1ccc(-n2nc(C(N)=O)c3ncn(-c4ccc(-c5ccccc5CN5CCCC5)cc4)c(=O)c32)cc1 [listing 2 of 2 here]
- 2aPTT [2]: 4 µM
- ID50 (Oryctolagus cuniculus [14]): 5.5 µmol/kg/h

- Ki (Coagulation factor X [1]): 1.8 nM
Compound: COc1ccc(-n2nc(C#N)c3nc(C)n(-c4ccc(-c5ccccc5CN(C)C)cc4)c(=O)c32)cc1

- Ki (Coagulation factor X [1]): 22 nM
Compound: COc1ccc(-n2nc(CN)c3ncn(-c4ccc(-c5ccccc5S(N)(=O)=O)cc4)c(=O)c32)cc1

- Ki (Coagulation factor X [1]): 1.9 nM
Compound: COc1ccc(-n2nc(C#N)c3ncn(-c4ccc(-c5ccccc5S(N)(=O)=O)cc4)c(=O)c32)cc1
- 2aPTT [2]: 5.8 µM

- Ki (Coagulation factor X [1]): 1.8 nM
Compound: COC(=O)c1nn(-c2ccc(OC)cc2)c2c(=O)n(-c3ccc(-c4ccccc4S(N)(=O)=O)cc3F)cnc12

- Ki (Coagulation factor X [1]): 1.7 nM
Compound: COc1ccc(-n2nc(C(N)=O)c3ncn(-c4ccc(-c5ccccc5S(N)(=O)=O)cc4)c(=O)c32)cc1
- 2aPTT [2]: 8.7 µM

- clearance [5]: 113 mL/min/kg
- Vd [6]: 75 L/kg
- half-life [7]: 8.3 h
- bioavailability [8]: 77%
- Papp [9]: 3.1 ×10⁻⁶ cm/s
Compound: COc1ccc(-n2nc(C#N)c3ncn(-c4ccc(-c5ccccc5CN5CCCC5)cc4)c(=O)c32)cc1.O=C(O)C(F)(F)F

- Ki (Coagulation factor X [1]): 38 nM
Compound: COc1ccc(-n2nc(C(=O)O)c3ncn(-c4ccc(-c5ccccc5S(N)(=O)=O)cc4)c(=O)c32)cc1

- Ki (Coagulation factor X [1]): 1.7 nM
- Ki (Prothrombin): 1100 nM
- Ki (Trypsin): > 2500 nM
- Ki [10]: 48700 nM
- Ki (Coagulation factor IX): > 15000 nM
- Ki (Coagulation factor VII): > 15000 nM
- Ki (Plasminogen): > 15000 nM
- Ki [11]: > 33000 nM
- Ki [12]: > 13000 nM
- Ki (Chymotrypsinogen B): 2030 nM
Compound: COc1ccc(-n2nc(C#N)c3ncn(-c4ccc(-c5ccccc5CN5CCCC5)cc4)c(=O)c32)cc1

- Ki (Coagulation factor X [1]): 1.2 nM
Compound: COc1ccc(-n2nc(C(N)=O)c3ncn(-c4ccc(-c5ccccc5S(N)(=O)=O)cc4F)c(=O)c32)cc1
- 2aPTT [2]: 9.8 µM

- Ki (Coagulation factor X [1]): 2.8 nM
Compound: COC(=O)c1nn(-c2ccc(OC)cc2)c2c(=O)n(-c3ccc(-c4ccccc4S(N)(=O)=O)cc3)cnc12
- 2aPTT [2]: 7.1 µM

- Ki (Coagulation factor X [1]): 2.8 nM
Compound: COc1ccc(-n2nc(C(F)(F)F)c3c(C)nn(-c4ccc(-c5ccccc5S(N)(=O)=O)cc4)c(=O)c32)cc1
